Screening results from PubChem BioAssay.
Only a selection was taken, and hits are over-represented in it overall.
Insulin prom act: TRM-6 insulin promoter activation. activation, % at 2 µM. 0.81% of 130,000 active. TRM-6 cells, insulin promoter eGFP reporter, imaging; plate-scaled: unstimulated 0, stimulated control 100;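 active = activation at 2 µM above a set limit, confirmed on inspection of the cell images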;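 note: share of cells whose green reporter signal exceeds an intensity cutoff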
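Material: Human fetal islet-derived TRM-6 cells with tamoxifen-inducible insulin promoter–eGFP reporter | Medium: Low-glucose (5.5 mM) medium with tamoxifen | Probe or stimulus: Tamoxifen inducer, 0.75 µM, in seeding medium | Schedule: Tamoxifen pre-incubation 15 h overnight, then compound exposure 48 h at 37 °C | Detection: High-content imaging of fixed cells with Hoechst nuclear stain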
* hit, by the source's call; + = active, no number; [ ] = dose if it differs, or a comment.

SMILES | Insulin prom act
O=C(CCCN1C(=O)c2ccccc2C1=O)Nc1cccnc1 | -9.5
O=C(CSc1nnc(-c2ccncc2)n1CC1CCCO1)NCc1ccccc1 (centres undefined) | -8.3
O=C(CCC1CCCCC1)NNC(=O)NC12CC3CC(CC(C3)C1)C2 | -8.5
O=[N+]([O-])c1ccc(-c2ccc(/C=N/Nc3nc(NCc4ccccc4)nc(N4CCOCC4)n3)o2)cc1 | 200.0*
COc1ccccc1N1CCN(c2ccc(Cl)nn2)CC1 | -7.1
CCCCNC(=O)c1ccc(CS(=O)(=O)Cc2ccccc2F)o1 | -8.3
CC(C)Cc1cc(C(=O)N2CCCC(CCC(=O)N(C)CCc3ccccn3)C2)no1 (centres undefined) | 8.3
CCCS(=O)(=O)N1CCN=C1SCc1ccc(C)cc1 | 0.0
Cc1ccccc1C(=O)Nc1ccccc1-n1cccc1 | 1.4
O=C(OCc1nnc(-c2ccccc2)o1)c1cccnc1Cl | -7.1
CC(C)C(NC(=O)c1ccccc1F)C(=O)Nc1nccs1 (centres undefined) | 0.0
COc1cccc(NC(=O)CCc2nc(-c3ccccc3F)no2)c1 | 0.0
CCOc1ccc(CCNC(=O)COC(=O)c2ccco2)cc1OCC | 0.0
Nc1nc(CSc2nnnn2-c2ccccc2)nc(N2CCCc3ccccc32)n1 | 447.1*
CCOC(=O)CNC(=S)N(Cc1ccccc1)Cc1cccnc1 | 6.7
O=C(CN(c1ccccc1)S(=O)(=O)c1ccccc1)N/N=C/c1ccco1 | -8.1
COc1ccc(C(C)NC(=O)Cc2ccc(Br)cc2)cc1 (centres undefined) | 3.6
CCOC(=O)c1[nH]c(C)c(C(=O)OCC(=O)N(C)C2CCS(=O)(=O)C2)c1C (centres undefined) | 0.0
O=C(CSc1n[nH]c(-c2ccccc2Br)n1)NCCN1C(=O)CSC1=O | 194.1
CC(C)NC(=O)c1cc2cc(Br)ccc2oc1=O | 128.6*
Cc1nn(C)c(C(=O)NCc2ccc(Cl)cc2)c1Cl | -9.7
O=C(c1ccc(NS(=O)(=O)c2cccs2)cc1)N1CCCCC1 | -3.2
O=C(C1CCCO1)N1CCN(C(=S)Nc2ccc(F)cc2)CC1 (centres undefined) | -2.8
COCC(=O)Nc1nc(-c2ccc(C)cc2)c(C)s1 | 314.0
CCN1/C(=C/c2ccc3cc(C)ccc3[n+]2CC)Sc2cc(C)ccc21 | 614.3*
SMILES | Insulin prom act
CC(C)C(C(=O)NCC1CCCO1)N(Cc1ccco1)C(=O)CNS(=O)(=O)c1ccc(F)cc1 (centres undefined) | 109.1
COc1ccc(CCNC(=O)C2CCCN(c3nn4c(=O)cc(C)nc4s3)C2)cc1OC (centres undefined) | 3.4
Cc1cc(C)cc(-n2nnnc2-c2cn(C)nc2C(F)(F)F)c1 | 132.3*
CCc1ccc(N(C(=O)Cn2nnc(-c3ccccc3)n2)C(C(=O)NC2CCCCC2)c2ccccn2)cc1 (centres undefined) | 6.7
COc1ccc(OCC(=O)Nc2ccccc2O)cc1 | 6.9
CC1CCCCN1C(=O)CNCC1CCCO1 (centres undefined) | 7.7
COCCN(C(=S)Nc1ccc(C(C)C)cc1)C(C)c1cccs1 (centres undefined) | 7.1
CCC(C)(C)NC(=O)C1CCN(S(=O)(=O)c2cccs2)CC1 | +[fluoresces]
CCOC(=O)c1c(NC(=O)CSc2nnc(C)s2)sc2c1CCC(CC)C2 (centres undefined) | 3.2
CCOC(=O)c1cc(C)n(CCCN2CCOCC2)c1C | 86.2*
Cc1ccc(C)c(N(CC(=O)NN=C2CCN(C)CC2)S(=O)(=O)c2ccccc2)c1 | -8.3
O=C(Nn1c(C2CCC2)nc2ccccc2c1=O)c1cccs1 | 0.0
O=C(O)CCC1=C2c3ccccc3CCN2C(=O)CC1 | 450.0*
COc1ccc(NS(=O)(=O)c2ccc(NC(=O)c3cnn4c(C(F)F)cc(-c5ccc(C)cc5)nc34)cc2)cc1 | 2.7
CCOC(=O)C1CCCN(C(=O)C2CC(=O)N(c3ccc(C)cc3)C2)C1 (centres undefined) | -14.6
CN(C)C(=O)NC(Nc1ccc(Cl)cc1Cl)C(Cl)(Cl)Cl (centres undefined) | 0.0
c1ccc2nc3c(nc2c1)[nH]c1ccccc13 | 300.0*
Cc1ccc2nc(/C(C#N)=C\c3cc(C)n(-c4cccc([N+](=O)[O-])c4)c3C)[nH]c2c1 | 0.0
O=C(NCCc1ccccc1Cl)C1CCN(S(=O)(=O)c2cccs2)CC1 | 7.1
CC(Sc1nc2ccccc2[nH]1)C(=O)Nc1ccccc1F (centres undefined) | 8.3
CCN1CCc2c(OCC(=O)Nc3cccc(C)c3)cccc2C1=O | -8.3
Cc1ccc(C(=O)N2CCN(C(=O)c3ccco3)CC2)cc1NC(=O)c1ccco1 | 5.3
c1ccc(-c2nc(-n3nc4ccccc4n3)nc3ccccc23)cc1 | 145.5*
O=c1c(Cl)c(N2CCN(S(=O)(=O)c3ccc(F)cc3)CC2)cnn1-c1cccc(Cl)c1 | -3.1
CC(C)NC(=O)C1CCCN(S(=O)(=O)c2cccs2)C1 (centres undefined) | 9.1
Cc1cccc(-c2cc(C(=O)Nc3ccc4c(c3)OCCO4)c3ccccc3n2)c1 | -3.3
CCN(CC)C1=NC=CC(c2ccccc2)=CC1C (centres undefined) | 3.2
c1ccc(-c2nc(-c3ccncc3)no2)cc1 | -80.0
Cc1nnc(N2CCOCC2)c2nn(-c3cccc(Cl)c3)c(C)c12 | 233.3*
C=CCn1c(Cc2cccs2)nnc1SC/C=C/c1ccccc1 | 80.6*
